What was measured:
Format in all cases: functional, cell-based
MCF7 = test: CYtotoxicity against ER-positive human MCF7 cells by MTS assay
Method in brief: (§1)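 Cells seeded at 2×10^3/well, exposed to DMSO or 0.01, 0.1, 1, 5, 10 and 100 μM compound for 72 h. MTS reagent added, then OD at 550 nm read after 1 h at 37 °C. Quadruplicate wells per concentration.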

ASPC1 = test: CYtotoxicity against human AsPC1 cells by MTS assay; method in brief: as §1
MDA-MB-231 = test: CYtotoxicity against ER-negative human MDA-MB-231 cells by MTS assay; method in brief: as §1
PANC-1 = test: CYtotoxicity against human PANC1 cells by MTS assay; method in brief: as §1

Row | Structure (SMILES) | IC50 (MCF7) | IC50 (ASPC1) | IC50 (MDA-MB-231) | IC50 (PANC-1)
1 | O=C(Nc1ccc2c(c1)S(=O)(=O)C=C2)c1ccnc2ccccc12 | 2.97 µM | 6.97 µM | 6.21 µM | 7.92 µM
2 | O=C(Nc1nnc(-c2ccco2)o1)c1cc(Cl)ccc1O | > 10 µM | > 10 µM | > 10 µM | > 10 µM
3 | O=C(Nc1ccc2c(c1)S(=O)(=O)C=C2)c1ccncc1 | > 10 µM | – | > 10 µM | –
4 | C[C@H](NC(=O)c1cc(Cl)ccc1O)c1ccccc1 | 0.9 µM | 7.54 µM | 8.88 µM | 8.44 µM
5 | O=C(Nc1ccc2c(c1)S(=O)(=O)C=C2)c1ccnc(-c2ccccc2)c1 | 3.78 µM | 1.3 µM | 1.85 µM | 3.35 µM
6 | N#CCC(=O)Nc1ccc2c(c1)S(=O)(=O)C=C2 | > 10 µM | – | > 10 µM | –
